Data set [1] can be described thus: Antiproliferative activity against human KBVIN cells assessed as reduction in cell growth after 72 hrs by sulforhodamine B assay. In kind it is functional, cell-based. In general terms: Sulforhodamine B stains cellular protein and so reports cell mass.
For data set [2], the system named is A549. Briefly: Cell cycle arrest in human A549 cells assessed as accumulation at Sub-G1 phase at 3 times IC50 after 24 to 48 hrs by propidium iodide staining based flow cytometry. Type of data set: functional. (In general: A flow cytometer gives signals particle by particle.)
Another data set relates to KB. Briefly: Antiproliferative activity against human KB cells assessed as reduction in cell growth after 72 hrs by sulforhodamine B assay.
Data set [3] deals with LNCaP. In words: Antiproliferative activity against human LNCAP cells assessed as reduction in cell growth treated every 2 days for 4 days by hemocytometry. In kind it is functional, cell-based.
A short description of data set [4]: Antiproliferative activity against human PC3/TxR/CxR cells assessed as reduction in cell growth treated every 2 days for 4 days by hemocytometry. In kind it is functional, cell-based.
A further data set deals with MCF7. Briefly: Antiproliferative activity against human MCF7 cells assessed as reduction in cell growth after 72 hrs by sulforhodamine B assay. Particulars: MCF7, 72 h.
In data set [5] the test system is A549. In words: Antiproliferative activity against human A549 cells assessed as reduction in cell growth after 72 hrs by sulforhodamine B assay. Particulars: A549, 72 h.
Data set [6] in a line: Antiproliferative activity against human DU145-TxR cells assessed as reduction in cell growth treated every 2 days for 4 days by hemocytometry. In kind it is functional, cell-based.
Data set [7] can be described thus: Antiproliferative activity against human PC3-TxR cells assessed as reduction in cell growth treated every 2 days for 4 days by hemocytometry. Type of data set: functional, cell-based.
The target in data set [8] is T1, Androgen receptor (Homo sapiens) (UniProt P10275).
T1 sequence (whole entry): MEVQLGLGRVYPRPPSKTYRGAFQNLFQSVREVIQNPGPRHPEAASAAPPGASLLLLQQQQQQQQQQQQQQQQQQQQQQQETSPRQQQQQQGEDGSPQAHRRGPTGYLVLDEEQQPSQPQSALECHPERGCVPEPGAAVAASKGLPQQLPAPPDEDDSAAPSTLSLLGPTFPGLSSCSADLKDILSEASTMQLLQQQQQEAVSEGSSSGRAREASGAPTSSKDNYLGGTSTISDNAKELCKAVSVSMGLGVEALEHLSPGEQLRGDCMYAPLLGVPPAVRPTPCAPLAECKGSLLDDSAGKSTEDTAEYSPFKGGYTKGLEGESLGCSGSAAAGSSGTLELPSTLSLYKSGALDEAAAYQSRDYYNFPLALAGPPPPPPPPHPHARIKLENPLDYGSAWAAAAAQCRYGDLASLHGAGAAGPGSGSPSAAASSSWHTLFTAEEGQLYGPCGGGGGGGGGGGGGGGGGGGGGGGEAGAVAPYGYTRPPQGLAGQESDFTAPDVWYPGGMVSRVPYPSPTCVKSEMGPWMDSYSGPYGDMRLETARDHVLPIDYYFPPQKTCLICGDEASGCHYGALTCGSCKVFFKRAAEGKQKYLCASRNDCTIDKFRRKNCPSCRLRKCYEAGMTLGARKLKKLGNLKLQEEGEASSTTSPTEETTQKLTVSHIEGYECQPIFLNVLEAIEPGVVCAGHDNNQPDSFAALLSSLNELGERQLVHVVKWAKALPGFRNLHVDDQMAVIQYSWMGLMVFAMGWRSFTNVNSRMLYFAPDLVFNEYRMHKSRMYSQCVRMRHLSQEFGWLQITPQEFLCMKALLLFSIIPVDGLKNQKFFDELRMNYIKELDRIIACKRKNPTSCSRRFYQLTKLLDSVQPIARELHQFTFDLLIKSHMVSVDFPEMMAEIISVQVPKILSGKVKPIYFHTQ
Briefly: Antagonist activity at AR in human LNCAP cells assessed as reduction in DHT-induced cell growth at 1 to 3 uM treated for every 2 days for 4 days by hemocytometry. Type of data set: cell-based.

In data set [9] the target is T1, Androgen receptor (Homo sapiens). In words: Antagonist activity at AR (unknown origin) expressed in human PC3 cells assessed as reduction in DHT-induced transcriptional activation at 3 to 10 uM after 24 hrs by luciferase reporter gene assay. Type of data set: cell-based. The procedure, abridged:
(§1)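 PC-3 cells (AR-negative) co-transfected with wild-type or AR-V7 expression vector plus PSA promoter-luciferase reporter (pGL3PSAp-5.8, 0.5 ug/well); seeded 50,000/well, transfected after 24 h, treated with compounds ± 1 nM DHT for 24 h from 24 h post-transfection; lysed cells read for luciferase activity by luminometer.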

Data set [10] concerns Androgen receptor (Homo sapiens), P10275 [UNDEFINED MUTATION]. Briefly: Antagonist activity at AR V7 mutant (unknown origin) expressed in human PC3 cells assessed as reduction in DHT-induced transcriptional activation after 24 hrs by luciferase reporter gene assay. Type of data set: cell-based. The procedure, abridged: as §1
The subject of a further data set is DU-145. Briefly: Antiproliferative activity against human DU145 cells assessed as reduction in cell growth treated every 2 days for 4 days by hemocytometry. In kind it is functional, cell-based.
The species named for data set [11] is Homo sapiens. Briefly: Antiproliferative activity against human LNCaP-SF cells assessed as reduction in cell growth at 10 uM treated every 2 days for 4 days by hemocytometry. In kind it is functional, cell-based. The procedure, abridged:
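LNCaP-SF castration-resistant subline cultured 4 days with compound at stated concentrations, with or without 0.1 nM DHT; growth assessed by cell counting.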

Data set [12] is described as follows: Antiproliferative activity against human DU145/TxR/CxR cells assessed as reduction in cell growth treated every 2 days for 4 days by hemocytometry. Type of data set: functional, cell-based. Conditions: DU-145.
In data set [13] the test system is PC-3. In words: Antiproliferative activity against human PC3 cells assessed as reduction in cell growth treated every 2 days for 4 days by hemocytometry. In kind it is functional, cell-based.
In data set [14] the test system is LNCaP. Briefly: Antiproliferative activity against human LNCAP cells assessed as reduction in cell growth at 10 uM treated every 2 days for 4 days by hemocytometry. In kind it is functional, cell-based.
Data set [15] concerns PC-3. Briefly: Antitumor activity against human PC3 cells xenografted in C.B-17 SCID mouse assessed as tumor growth inhibition at 30 mg/kg, ip administered every 4 days measured during compound dosing. Type of data set: functional, organism-based. The procedure, abridged: (§2)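 Male C.B-17 scid mice (purchased at 7 weeks) given 2.0×10⁶ PC-3 cells in 50% matrigel subcutaneously on dorsal side at 8 weeks; at ~50 mm³ tumor, randomized into groups of 5, dosing from second day at 30 mg/kg i.p. every 4 days; tumor volume and body weight followed; mean ± SD.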
For orientation: Xenograft models place foreign cells or tissue in a host animal.

The species entered for data set [16] is Homo sapiens. Briefly: Induction of microtubule depolymerization in human PC3 cells at 2 times IC50 after 24 hrs by […] microscopic analysis. Type of data set: cell-based.
Data set [17] has as its system PC-3. Briefly: Cell cycle arrest in human PC3 cells assessed as accumulation at Sub-G1 phase at 2 times IC50 after 24 to 48 hrs by propidium iodide staining based flow cytometry. Type of data set: functional.
The test system of a further data set is MDA-MB-231. Briefly: Antiproliferative activity against human MDA-MB-231 cells assessed as reduction in cell growth after 72 hrs by sulforhodamine B assay. Type of data set: functional, cell-based. Particulars: MDA-MB-231, 72 h.
Data set [18] relates to A549. In words: Cell cycle arrest in human A549 cells assessed as accumulation at G1 phase at 3 times IC50 after 24 to 48 hrs by propidium iodide staining based flow cytometry. Type of data set: functional.
A further data set concerns the target T2, Androgen receptor (Homo sapiens, UniProt P10275).
T2 sequence (P10275 whole entry): T1 sequence (whole entry)
Briefly: Antagonist activity at AR in human LNCAP cells assessed as reduction in DHT-induced transcriptional activation after 24 hrs by luciferase reporter gene assay. Type of data set: cell-based.

For the next data set, the system named is Mus musculus. In words: Toxicity in C.B-17 SCID mouse xenografted with human PC3 cells assessed as body weight loss at 30 mg/kg, ip administered every 4 days. Conditions: in vivo, 96 h. Type of data set: organism-based. The procedure, abridged:
as §2

Molecules are shown by their SMILES. Activity calls are given as the source filed them. No cut-off for these calls is given here. Where only a bound is given, the exact number is not on record here.

A word on the IC50: it is the concentration needed to halve the response being measured. Regarding `O=C(/C=C/c1ccccc1O)c1cc(Cl)ccc1O`, the IC50 in [1] stood at 4.9 µM; with KB, 5 µM; in the data set with LNCaP [3], 3.52 µM; in [4], 4.07 µM; in the data set with MCF7, 4.9 µM; in the data set with A549 [5], 9.1 µM. Besides, the IC50 in data set [6] is 7.43 µM; in [7], under 3 µM; with DU-145 it was 4.5 µM; in data set [12], 5.32 µM; in the data set with PC-3 [13] it was 1.52 µM; in the data set on MDA-MB-231, 5.1 µM. Also, the IC50 on Androgen receptor was under 1 µM. Further, the outcome in the data set on A549 [2] was inactive. In addition, the result (in [8]; in the data set listed under Homo sapiens [11]; in the data set with LNCaP [14]; in the data set filed under Homo sapiens [16]; with PC-3 [17]; in the data set with A549 [18]) was Active. Besides, the inhibition result in data set [9] was “Active”. Besides, the inhibition entry in data set [10] was “Dose-dependent effect”. In addition, the TGI result with PC-3 [15] is “Active”. Moreover, the Activity result in the data set on Mus musculus is reported as “Non-Toxic”.

Values taken from ChEMBL document CHEMBL4270636, “5'-Chloro-2,2'-dihydroxychalcone and related flavanoids as treatments for prostate cancer” (Eur J Med Chem, 2018).
